Measurements taken from ChEMBL document CHEMBL1122426, “Radioiodine-labeled N,N-dimethyl-N'-(2-hydroxy-3-alkyl-5-iodobenzyl)-1,3-propanediamines for brain perfusion imaging” (J Med Chem, 1983).

What was measured:
Rattus norvegicus [1] = species on record: Rattus norvegicus; assay: Effect of specific activity of compound on biodistribution in rats blood 1 hr after injection at the dose of 2.5 mg value expressed in average % dose per organ; value may range from 0.58 to 0.71; format: ADME, organism-based; conditions: in vivo
Procedure, shortened: (§1)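 Rats received an intravenous injection of the I-125 labeled diamine with added unlabeled carrier (6.25, 2.5, 0.25 or 0.025 mg per dose). At 1 h, organs were counted. Percent dose per organ came from comparing tissue radioactivity with diluted aliquots of the injected dose. Values are the average and range of 3 rats. Brain/blood ratio was taken from % dose per gram, calculated using mean organ weights (brain 1.65 g; blood 18 g).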

Rattus norvegicus [2] = species on record: Rattus norvegicus; assay: Effect of specific activity of compound on biodistribution in rats lungs 1 hr after injection at the dose of 2.5 mg value expressed in average % dose per organ; value may range from 5.89 to 8.67; format: ADME, organism-based, Lung; conditions: in vivo; procedure, shortened: as §1
Rattus norvegicus [3] = species on record: Rattus norvegicus; assay: Effect of specific activity of compound on biodistribution in rats muscle after injection at the dose of 0.025 mg value expressed in average % dose per organ; value may range from 11.6 to 12.9; format: ADME, organism-based, Muscle tissue; conditions: in vivo; procedure, shortened: as §1
Rattus norvegicus [4] = species on record: Rattus norvegicus; assay: Effect of specific activity of compound on biodistribution in rats thyroid after injection at the dose of 0.025 mg value expressed in average % dose per organ; value may range from 0.15 to 0.17; format: ADME, organism-based, Thyroid gland; conditions: in vivo; procedure, shortened: as §1
Rattus norvegicus [5] = assay: Biodistribution of I-125 labeled compound in rat muscle, 1 hr after intravenous injection. value expressed in average % dose per organ; value may range from 8.99 to 14.4; format: ADME, organism-based, Muscle tissue; conditions: in vivo
Rattus norvegicus [6] = assay: Biodistribution of I-125 labeled compound in rat muscle, 2 min after intravenous injection value expressed in average % dose per organ; value may range from 5.84 to 12.8; format: ADME, organism-based, Muscle tissue; conditions: in vivo
[7] = Biodistribution of [125I]- compound in a monkey lungs.1h after intravenous injection. the value expressed in %dose/gram; conditions: simiiformes, in vivo
[8] = Biodistribution of [125I]- compound in a monkey blood. 1 hr after intravenous injection. the value expressed in %dose/gram; conditions: simiiformes, in vivo

Average dose per organ (Rattus norvegicus [1]): 0.65% | Average dose per organ (Rattus norvegicus [2]): 6.87% | Average dose per organ (Rattus norvegicus [3]): 12.2% | Average dose per organ (Rattus norvegicus [4]): 0.16% | Average dose per organ (Rattus norvegicus [5]): 11.9% | Average dose per organ (Rattus norvegicus [6]): 9.24% | Dose/g [7]: 1.05% | Dose/g [8]: 0.002%
SMILES: Cc1cc(I)cc(CNCCCN(C)C)c1O
